Source: PubChem BioAssay (several laboratories)
An excerpt weighted towards active compounds, which were near 1.3% of everything screened.
EP2 modulator: modulators of human EP2 prostaglandin E2 receptor | induction, % at 25 µM | P43116 | hit rate 0.83% among 260,000 | AID 940 | EP2-expressing cells, cAMP HTRF FRET, PGE2 co-stimulation;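 active = compounds whose cAMP rise, as percent of the full-agonist control response, exceeds 60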;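 also: rat C6 glioma line stably carrying human EP2 under a CMV promoter; the protocol text gives 20 µM as final concentration; 100% = response of wells given 1 µM PGE2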
NR2E3 ag-1: activates human photoreceptor nuclear receptor NR2E3 | GST-NR2E3/biotin-RetCOR TR-FRET, 1536-well | inhibition of corepressor binding, % at 4.78 µM | hit rate 0.12% among 320,000;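 active = percent inhibition above the cutoff of mean plus 3 SD of all tested compounds, set per screening campaign, cut at about 20% in these data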;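 also: 0% = DMSO wells and 100% = biotin wells as full block of FRET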
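Material – GST-tagged NR2E3 plus biotinylated RetCOR corepressor · Quantity – NR2E3 fusion 1.35 nM · Times – 5 h incubation at 4 °C · Medium – pH 7.5 Tris-based buffer · Technique – TR-FRET, Eu(K)-anti-GST donor, streptavidin-D2 acceptor, ex 340, em 617/671 nm · Benchmarks – high control biotin, low control 0.6% DMSO · Format – 1536-well plates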
NR2E3 ag-2: activates human NR2E3 receptor | hit rate 0.35% among 360,000 | Q9Y5X4 | inhibition of corepressor binding, % at 3.98 µM | CHO-S Gal4-NCOR/VP16-NR2E3 two-hybrid, luciferase | AID 602229;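 active = inhibition above the mean of all tested compounds plus 3 SD, cut at about 70% in these data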;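 also: 0% = DMSO with NR2E3 transfected cells and 100% = cells lacking NR2E3 construct; higher means lower luciferase signal from less NR2E3 corepressor binding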
Furin inh: human furin inhibition. purified furin, fluorogenic substrate cleavage. inhibition, % at 20 µM or 30 µM. hit rate 0.061% among 220,000. AID 463115; in the data active = inhibition above about 25%
PGE2 EP2 inh: EP2 receptor (human) inhibition. P43116. C6 glioma cells expressing human EP2, cAMP TR-FRET; cells stimulated with saturating PGE2. inhibition, % at 25 µM. hit rate 0.52% among 260,000;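 active = percent inhibition above 40 after rounding to a whole number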;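 also: rat C6 glioma host cells with rolipram phosphodiesterase inhibitor present; the protocol text gives 20 µM as final concentration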
JMJD2C inh: inhibitors of human GASC-1 (JMJD2C) demethylase | AID 2099 | Q9H3R0 | hit rate 0.069% among 330,000 | GST-JMJD2C(1-420) H3K9me3 demethylation, DELFIA europium | inhibition, % at 2.35 µM;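 active = more than half of a compound's replicate wells show inhibition beyond 50%, single wells judged on their own value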;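 also: signal counts dimethyl H3K9 product captured on neutravidin plate; 0% = median of DMSO wells and 100% = 0.3 times that DMSO median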
Target sequence (Q9H3R0 1-420 limits assumed): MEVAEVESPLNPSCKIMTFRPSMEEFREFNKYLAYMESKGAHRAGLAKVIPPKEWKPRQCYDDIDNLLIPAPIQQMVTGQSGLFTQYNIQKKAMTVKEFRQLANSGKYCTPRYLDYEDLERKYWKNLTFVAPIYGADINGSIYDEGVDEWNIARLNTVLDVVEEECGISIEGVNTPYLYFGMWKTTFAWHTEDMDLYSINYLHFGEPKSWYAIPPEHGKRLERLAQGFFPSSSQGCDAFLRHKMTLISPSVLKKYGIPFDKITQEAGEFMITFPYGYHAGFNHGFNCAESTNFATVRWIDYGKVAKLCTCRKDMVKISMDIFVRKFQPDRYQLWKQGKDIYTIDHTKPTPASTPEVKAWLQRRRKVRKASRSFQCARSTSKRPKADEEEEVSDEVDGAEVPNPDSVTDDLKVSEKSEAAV
Starred values were filed as active, the others as inactive; nt = no result shown; + = active, no number; ! = a repeat was not active.

SMILES	EP2 modulator	NR2E3 ag-1	NR2E3 ag-2	Furin inh	PGE2 EP2 inh	JMJD2C inh
CCOC(=O)c1c(-c2ccc(F)cc2)csc1NC(=O)CCN1CCOCC1	39	1	-8	-13	6	6
COc1ccc(/C=C\c2nc(O)c([N+](=O)[O-])c(=O)[nH]2)cc1OC	4	nt	nt	nt	10	nt
O=C(O)c1ccc(Cl)c2c1C1C=CCC1C(c1ccccn1)N2 (stereo unspecified)	8	8	nt	-17	10	6
Cc1ccc(C)n1-c1cccc(C(=O)O)c1	18	33*	nt	nt	10	0
Cc1c(Cl)cccc1NC(=O)C[C@H]1Sc2ccccc2NC1=O	-44	nt	nt	nt	60*	nt
COc1ccc(NC(=O)CSc2nnc(COc3ccc(C)cc3)n2C)cc1	-63	nt	nt	nt	6	nt
COC(=O)c1cccc(CSc2nc(-c3ccccc3)c(C#N)c(=O)[nH]2)c1	nt	8	-11	nt	nt	-6
CC1=CC(=O)C=C(C)C1=NOS(=O)(=O)c1ccccc1	-25	nt	-14	-5	56*	3
O=C(NCc1ccccc1Cl)C1CCN(C(=O)c2ccco2)CC1	nt	4	nt	nt	nt	58*
CCC(C)(C)n1nnnc1CN(Cc1cc2cc(C)ccc2[nH]c1=O)C1CCCCC1	38	nt	nt	nt	35	nt
CS(=O)(=O)c1cnc2ncnn2c1C1CCCN(C(=O)C2CCCCC2)C1 (stereo unspecified)	14	nt	nt	nt	nt	nt
COc1cc2c(cc1CN1CCC(O)(c3ccc(C)cc3)CC1)OCO2	-23	nt	nt	nt	1	nt
CCN(CC)c1ccc2nc3ccccc3[n+](CC)c2c1	-294	-124	-21	nt	+	15
CC(C)c1ccc(OCC(=O)Nc2ccc(Cl)cn2)cc1	14	nt	nt	nt	15	nt
COc1ccc(C2=NN(Cc3c(F)cccc3Cl)C(=O)CC2)cc1	63*	3	-45	-26	9	1
Cc1ncc([N+](=O)[O-])n1CC(=O)NCc1ccco1	13	nt	nt	nt	5	nt
O=[N+]([O-])c1ccc2c(N=Nc3ccc4ccccc4c3O)c(O)cc(S(=O)(=O)O)c2c1	-39	nt	nt	nt	51*	nt
C[C@@]12CC[C@H]3c4ccc(O)cc4CC[C@@H]3[C@H]1CC[C@H]2OC(=O)CCc1ccccc1	23	nt	nt	nt	42*	nt
NC(=S)Nc1cccc(-c2n[nH]c(=S)o2)c1	-1	1	-39	-24	26	19
CCOCCn1c(SCCCc2ccccc2)nc2c1c(=O)[nH]c(=O)n2C	62*	3	-15	-14	17	10
COc1cc(C(=O)Oc2cccc(C=O)c2)cc(OC)c1OC	12	2	-4	-21	18	0
COc1ccc(CN(Cc2cccnc2)C2CC(C)(C)NC(C)(C)C2)cc1CO	-1	nt	nt	nt	5	nt
O=C(NC[C@@H]1CCCN(C(=O)c2cccnc2)C1)c1ccco1	-11	nt	nt	nt	nt	nt
COc1ccc(OC)c(NC(=O)CSc2nc(C3CCCCC3)nc3ccccc23)c1	61*	nt	nt	nt	13	nt
CCc1c(C)sc2nc(C)nc(SCC(=O)Nc3ccccc3OC)c12	66*	nt	nt	nt	9	nt
SMILES	EP2 modulator	NR2E3 ag-1	NR2E3 ag-2	Furin inh	PGE2 EP2 inh	JMJD2C inh
CC1CCN(CC(=O)Nc2ccccc2-c2ccccc2)CC1	65*!	0	26	-28	5	7
O=C(Nc1ccc(-c2cn3ccccc3n2)cc1)c1cc(Br)ccc1O	-20	nt	nt	nt	45*	nt
COc1ccc2[nH]c(=O)c(CN(Cc3ccc(C)cc3)C(=O)Nc3ccccc3OC)cc2c1	61*	nt	nt	nt	8	nt
C/C(=N\NC(=O)c1ccco1)c1ccc(-c2ccccc2)cc1	nt	2	-89	nt	nt	0
O=C(NC1CCCC1)C(c1cccs1)N(C(=O)c1ccco1)C1CCCCC1 (stereo unspecified)	24	nt	nt	nt	10	nt
CCS(=O)(=O)N1CCCC(C(=O)c2ccc(OC)cc2C)C1 (stereo unspecified)	-12	3	-28	-16	9	-4
Cc1nc2c(c(=O)[nH]1)CN(C(=O)c1ccc3nc(C)[nH]c3c1)CC2	5	nt	nt	nt	nt	nt
COc1ccccc1NC(=O)C1CCCCC1	12	2	-7	-22	nt	-4
O=C(Nc1ncc(Cc2ccc(F)cc2)s1)C1COc2ccccc2O1 (stereo unspecified)	-17	nt	nt	nt	8	nt
O=C(Nc1ccccc1Cl)c1ccccc1Cc1ccccc1	64*	-2	3	-22	0	4
O=C1C=C(NCc2ccc3c(c2)OCO3)CC(c2ccccc2)C1 (stereo unspecified)	-67	-4	nt	-23	1	61*
C[C@@H]1CC[C@]2(C(=O)O)CC[C@]3(C)C(=CCC4[C@]56CC[C@@](O)(OC5)C(C)(C)C6CC[C@]43C)C2[C@H]1C (stereo partly specified)	nt	-3	94*	nt	nt	-11
COc1c(-c2coc3cc4c(cc3c2=O)CC(O)C(C)(C)O4)ccc2c1C=CC(C)(C)O2 (stereo unspecified)	-53	nt	nt	nt	92*	nt
O=C(c1nc2ccc([N+](=O)[O-])cc2[nH]c1=O)[C@@H](O)c1ccc2c(c1)OCO2	17	nt	nt	nt	50*	nt
Cc1nc(C/C(=N\Nc2ccccc2)c2ccc(O)cc2O)cs1	64*	-1	-33	-5	3	-2
Cc1cccc(C)c1NC(=O)Cn1c(=O)c2cccn2c2ccccc21	nt	1	-7	nt	nt	-1
CCc1nnc(NS(=O)(=O)c2ccc(NC(=S)NC(=O)c3ccccc3)cc2)s1	-114	5	-10	-16	21	-7
Cc1cc(C)c2cc(CN(CCO)C(=S)Nc3cccc(Cl)c3)c(=O)[nH]c2c1	-83	nt	nt	nt	8	nt
CCc1cc2cccc(C)c2nc1SCC(=O)Nc1cc(OC)ccc1OC	63*	nt	nt	nt	14	nt
O=C(Nc1cc(S(=O)(=O)N2CCOCC2)ccc1O)c1ccc(NS(=O)(=O)c2ccc(Cl)s2)cc1	24	1	18	-7	2	-2
Cc1ccc(Oc2nc(-c3ccccc3)ncc2S(=O)(=O)c2ccc(C)cc2)cc1	38	4	-3	-9	8	-12
BrC(=C\c1ccccc1)/C=N/Nc1ccc2nncn2n1	-64	0	-7	-15	10	7
Nc1ncccc1OCc1cccc(C(F)(F)F)c1	-30	-2	22	-22	3	7
FC(F)(F)c1nc2nc(Cl)c(Cl)nc2n1CCCN1CCOCC1	7	nt	21	nt	46*	nt
COc1ccccc1NC(=O)Cn1cnc2scc(-c3ccc(Cl)cc3)c2c1=O	-105	nt	nt	nt	13	nt
CC(C)n1c2ccccc2c2cc([N+](=O)[O-])ccc21	65*	1	-35	-17	8	9
COc1ccc(C2=NN(CC(=O)Nc3ccccc3C)C(=O)CC2)cc1	-37	-5	-8	-12	4	1
CCc1cc2c(C)ccc(C)c2nc1SCC(=O)OC	87*	nt	nt	nt	16	nt
Cn1c(=O)c2nc(NCc3ccccc3)cnc2n(C)c1=O	65*	1	4	-26	nt	-8
